Measurements: ChEMBL document CHEMBL4689842, “EUbOPEN Chemogenomics Library wave 1” (2021)
Where “and” joins values, the source holds several entries; their conditions need not be identical. Equal entries are not always repeated.

System: U2OS
Test: Multiplex assay against U2OS
Format: toxicity, cell-based
Settings: human
Outline: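 Imaging took place on a CQ1 microscope at 37°C and 5% CO2 once compound had been added to live cells stained at seeding with Hoechst33342, BioTracker Green Microtubule Cytoskeleton Dye, MitoTracker Red and Annexin V Alexa Fluor 680. CellPathfinder machine-learning gating classed cells as Hoechst high-intensity objects or normal cells, classed normal cells as having healthy, pyknosed or fragmented nuclei, and classed pyknosed cells as mitotic or apoptotic. Tubulin, mitochondrial-mass and membrane-permeability phenotypes are per cents of the healthy-nucleus cells.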

[1] = 12 h, 1 µM, compound concentration 1 uM, replicate 1
[2] = 12 h, 1 µM, compound concentration 1 uM, replicate 2
[3] = 12 h, 10 µM, compound concentration 10 uM, replicate 1
[4] = 12 h, 10 µM, compound concentration 10 uM, replicate 2
[5] = 24 h, 1 µM, compound concentration 1 uM, replicate 1
[6] = 24 h, 1 µM, compound concentration 1 uM, replicate 2
[7] = 24 h, 10 µM, compound concentration 10 uM, replicate 1
[8] = 24 h, 10 µM, compound concentration 10 uM, replicate 2
[9] = 48 h, 1 µM, compound concentration 1 uM, replicate 1
[10] = 48 h, 1 µM, compound concentration 1 uM, replicate 2
[11] = 48 h, 10 µM, compound concentration 10 uM, replicate 1
[12] = 48 h, 10 µM, compound concentration 10 uM, replicate 2

## CCC1=C[C@@H]2C[N@](C1)Cc1c([nH]c3ccccc13)[C@@](C(=O)OC)(c1cc3c(cc1OC)N(C)[C@H]1[C@@](O)(C(=O)OC)[C@H](OC(C)=O)[C@]4(CC)C=CCN5CC[C@]31[C@@H]54)C2.O=C(O)C(O)C(O)C(=O)O.O=C(O)C(O)C(O)C(=O)O [VINORELBINE TARTRATE]
[1]
  Population Apoptotic (%): 55% and 29%
  Population Fragmented Nuclei (%): 14% and 9%
  Population Healthy Nuclei (%): 59% and 76%
  Population Mitochondria Different-Phenotype (%): 34% and 22%
  Population Mitotic Cells (%): 44% and 70%
  Population Normal (%): 97% and 92%
  Population Pyknosed Nuclei (%): 25% and 14%
  Population Tubulin-Different-Phenotype (%): 26%
[2]
  Population Fragmented Nuclei (%): 22%
  Population Healthy Nuclei (%): 50% and 69%
  Population Hoechst High Intensity Objects (%): 16% and 20%
  Population Mitochondria Different-Phenotype (%): 30%
  Population Mitotic Cells (%): 36% and 80%
  Population Normal (%): 83% and 79%
  Population Pyknosed Nuclei (%): 27% and 16%
  Population Tubulin-Different-Phenotype (%): 45% and 34%
[3]
  Population Apoptotic (%): 53% and 34%
  Population Fragmented Nuclei (%): 14% and 8%
  Population Healthy Nuclei (%): 74% and 76%
  Population Hoechst High Intensity Objects (%): 6% and 8%
  Population Mitochondria Different-Phenotype (%): 35% and 24%
  Population Mitotic Cells (%): 46% and 65%
  Population Normal (%): 93% and 91%
  Population Pyknosed Nuclei (%): 11% and 14%
  Population Tubulin-Different-Phenotype (%): 20% and 18%
  Total Cell Count: 168 and 185
[4]
  Population Fragmented Nuclei (%): 12% and 11%
  Population Healthy Nuclei (%): 58% and 67%
  Population Hoechst High Intensity Objects (%): 13% and 18%
  Population Membrane Permeable-Phenotype (%): 56% and 20%
  Population Mitochondria Different-Phenotype (%): 45% and 18%
  Population Mitotic Cells (%): 40% and 82%
  Population Normal (%): 86% and 81%
  Population Pyknosed Nuclei (%): 29% and 21%
  Population Tubulin-Different-Phenotype (%): 45%
  Total Cell Count: 132 and 78
[5]
  Population Apoptotic (%): 35% and 65%
  Population Fragmented Nuclei (%): 20% and 14%
  Population Healthy Nuclei (%): 49% and 56%
  Population Hoechst High Intensity Objects (%): 1% and 3%
  Population Membrane Permeable-Phenotype (%): 21% and 52%
  Population Mitochondria Different-Phenotype (%): 26% and 37%
  Population Mitotic Cells (%): 64% and 34%
  Population Normal (%): 98% and 96%
  Population Pyknosed Nuclei (%): 30% and 28%
  Population Tubulin-Different-Phenotype (%): 41% and 34%
[6]
  Population Apoptotic (%): 61%
  Population Fragmented Nuclei (%): 30% and 22%
  Population Healthy Nuclei (%): 36% and 59%
  Population Hoechst High Intensity Objects (%): 11% and 15%
  Population Membrane Permeable-Phenotype (%): 60% and 22%
  Population Mitochondria Different-Phenotype (%): 40%
  Population Mitotic Cells (%): 38%
  Population Normal (%): 88% and 84%
  Population Pyknosed Nuclei (%): 33% and 18%
  Population Tubulin-Different-Phenotype (%): 62% and 31%
[7]
  Population Apoptotic (%): 63% and 43%
  Population Fragmented Nuclei (%): 18% and 14%
  Population Healthy Nuclei (%): 55%
  Population Hoechst High Intensity Objects (%): 7% and 4%
  Population Membrane Permeable-Phenotype (%): 55%
  Population Mitochondria Different-Phenotype (%): 29% and 33%
  Population Mitotic Cells (%): 36% and 56%
  Population Normal (%): 92% and 95%
  Population Pyknosed Nuclei (%): 25% and 30%
  Population Tubulin-Different-Phenotype (%): 29% and 34%
  Total Cell Count: 176 and 207
[8]
  Population Apoptotic (%): 82% and 47%
  Population Fragmented Nuclei (%): 21% and 17%
  Population Healthy Nuclei (%): 43%
  Population Hoechst High Intensity Objects (%): 9% and 14%
  Population Mitochondria Different-Phenotype (%): 43% and 22%
  Population Normal (%): 90% and 85%
  Population Pyknosed Nuclei (%): 34% and 26%
  Population Tubulin-Different-Phenotype (%): 38% and 22%
  Total Cell Count: 147 and 90

## CC(C)c1noc(N2CCC(COc3ccc(-c4ccc(S(C)(=O)=O)cc4)nc3)CC2)n1 [GSK-1292263]
[1]
  Population Apoptotic (%): 58%
  Population Fragmented Nuclei (%): 25%
  Population Healthy Nuclei (%): 64%
  Population Hoechst High Intensity Objects (%): 17%
  Population Membrane Permeable-Phenotype (%): 5%
  Population Mitochondria Different-Phenotype (%): 10%
  Population Mitotic Cells (%): 41%
  Population Normal (%): 82%
  Population Pyknosed Nuclei (%): 10%
  Population Tubulin-Different-Phenotype (%): 10%
  Total Cell Count: 304
[2]
  Population Apoptotic (%): 50%
  Population Fragmented Nuclei (%): 12%
  Population Healthy Nuclei (%): 85%
  Population Hoechst High Intensity Objects (%): 2%
  Population Membrane Permeable-Phenotype (%): 3%
  Population Mitochondria Different-Phenotype (%): 4%
  Population Mitotic Cells (%): 50%
  Population Normal (%): 97%
  Population Pyknosed Nuclei (%): 2%
  Population Tubulin-Different-Phenotype (%): 9%
  Total Cell Count: 89
[3]
  Population Apoptotic (%): 54%
  Population Fragmented Nuclei (%): 16%
  Population Healthy Nuclei (%): 67%
  Population Hoechst High Intensity Objects (%): 7%
  Population Membrane Permeable-Phenotype (%): 12%
  Population Mitochondria Different-Phenotype (%): 18%
  Population Mitotic Cells (%): 45%
  Population Normal (%): 92%
  Population Pyknosed Nuclei (%): 15%
  Population Tubulin-Different-Phenotype (%): 33%
  Total Cell Count: 141
[4]
  Population Apoptotic (%): 42%
  Population Fragmented Nuclei (%): 5%
  Population Healthy Nuclei (%): 83%
  Population Hoechst High Intensity Objects (%): 5%
  Population Membrane Permeable-Phenotype (%): 3%
  Population Mitochondria Different-Phenotype (%): 10%
  Population Mitotic Cells (%): 57%
  Population Normal (%): 94%
  Population Pyknosed Nuclei (%): 10%
  Population Tubulin-Different-Phenotype (%): 15%
  Total Cell Count: 76
[5]
  Population Apoptotic (%): 50%
  Population Fragmented Nuclei (%): 17%
  Population Healthy Nuclei (%): 73%
  Population Hoechst High Intensity Objects (%): 15%
  Population Membrane Permeable-Phenotype (%): 5%
  Population Mitochondria Different-Phenotype (%): 11%
  Population Mitotic Cells (%): 50%
  Population Normal (%): 84%
  Population Pyknosed Nuclei (%): 8%
  Population Tubulin-Different-Phenotype (%): 5%
  Total Cell Count: 334
[6]
  Population Apoptotic (%): 0%
  Population Fragmented Nuclei (%): 14%
  Population Healthy Nuclei (%): 83%
  Population Hoechst High Intensity Objects (%): 2%
  Population Membrane Permeable-Phenotype (%): 2%
  Population Mitochondria Different-Phenotype (%): 10%
  Population Mitotic Cells (%): 100%
  Population Normal (%): 97%
  Population Pyknosed Nuclei (%): 2%
  Population Tubulin-Different-Phenotype (%): 13%
  Total Cell Count: 103
[7]
  Population Apoptotic (%): 40%
  Population Fragmented Nuclei (%): 20%
  Population Healthy Nuclei (%): 67%
  Population Hoechst High Intensity Objects (%): 7%
  Population Membrane Permeable-Phenotype (%): 9%
  Population Mitochondria Different-Phenotype (%): 14%
  Population Mitotic Cells (%): 60%
  Population Normal (%): 92%
  Population Pyknosed Nuclei (%): 12%
  Population Tubulin-Different-Phenotype (%): 14%
  Total Cell Count: 168
[8]
  Population Apoptotic (%): 36%
  Population Fragmented Nuclei (%): 7%
  Population Healthy Nuclei (%): 79%
  Population Hoechst High Intensity Objects (%): 4%
  Population Membrane Permeable-Phenotype (%): 7%
  Population Mitochondria Different-Phenotype (%): 12%
  Population Mitotic Cells (%): 63%
  Population Normal (%): 95%
  Population Pyknosed Nuclei (%): 13%
  Population Tubulin-Different-Phenotype (%): 7%
  Total Cell Count: 91
[9]
  Population Apoptotic (%): 42%
  Population Healthy Nuclei (%): 79%
  Population Hoechst High Intensity Objects (%): 9%
  Population Membrane Permeable-Phenotype (%): 2%
  Population Mitochondria Different-Phenotype (%): 12%
  Population Mitotic Cells (%): 57%
  Population Normal (%): 90%
  Population Pyknosed Nuclei (%): 9%
  Population Tubulin-Different-Phenotype (%): 8%
  Total Cell Count: 406
[10]
  Population Apoptotic (%): 25%
  Population Fragmented Nuclei (%): 11%
  Population Healthy Nuclei (%): 85%
  Population Hoechst High Intensity Objects (%): 0%
  Population Membrane Permeable-Phenotype (%): 4%
  Population Mitochondria Different-Phenotype (%): 13%
  Population Mitotic Cells (%): 75%
  Population Normal (%): 100%
  Population Pyknosed Nuclei (%): 3%
  Population Tubulin-Different-Phenotype (%): 12%
  Total Cell Count: 136
[11]
  Population Apoptotic (%): 60%
  Population Fragmented Nuclei (%): 14%
  Population Healthy Nuclei (%): 76%
  Population Hoechst High Intensity Objects (%): 8%
  Population Mitotic Cells (%): 40%
  Population Normal (%): 91%
  Population Pyknosed Nuclei (%): 9%
  Population Tubulin-Different-Phenotype (%): 9%
  Total Cell Count: 231
[12]
  Population Apoptotic (%): 23%
  Population Fragmented Nuclei (%): 5%
  Population Healthy Nuclei (%): 80%
  Population Hoechst High Intensity Objects (%): 2%
  Population Membrane Permeable-Phenotype (%): 6%
  Population Mitochondria Different-Phenotype (%): 13%
  Population Mitotic Cells (%): 76%
  Population Normal (%): 97%
  Population Pyknosed Nuclei (%): 14%
  Population Tubulin-Different-Phenotype (%): 7%
  Total Cell Count: 130
